Laboratory results as given in ChEMBL document CHEMBL1156549, “Synthesis, DNA-binding ability and evaluation of antitumour activity of triazolo[1,2,4]benzothiadiazine linked pyrrolo[2,1-c][1,4]benzodiazepine conjugates” (2008).

Assays:
DNA [1] = assay: Binding affinity to calf thymus DNA at pH 7.0 at 20 uM after 18 hrs by thermal denaturation assay; assay type: nucleic-acid assay; conditions: Bos taurus
DNA [2] = assay: Binding affinity to calf thymus DNA at pH 7.0 at 20 uM after 36 hrs by thermal denaturation assay; assay type: nucleic-acid assay; conditions: Bos taurus
ZR-75-1 = assay: Cytotoxicity against human Zr-75-1 cells after 48 hrs by sulforhodamine B assay; assay type: functional; conditions: ZR-75-1, 48 h
Method in brief: (§1)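 Cells were grown in RPMI 1640 with 10% FBS and 2 mM L-glutamine, seeded at densities set by doubling time, and left 24 h before drug. Exposure was 48 h continuous at 0.1, 1, 10 and 100 µM, triplicate wells. Cells were fixed in cold 10% TCA for 60 min at 4 °C and stained with SRB. Bound dye was eluted with 10 mM Tris and read at 540 nm (690 nm reference). GI50 was the concentration halving net protein increase versus control.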

A2780 = assay: Cytotoxicity against human A2780 cells after 48 hrs by sulforhodamine B assay; assay type: functional; conditions: A2780, 48 h; method in brief: as §1
A549 = assay: Cytotoxicity against human A549 cells after 48 hrs by sulforhodamine B assay; assay type: functional; conditions: A549, 48 h; method in brief: as §1
MCF7 = assay: Cytotoxicity against human MCF7 cells after 48 hrs by sulforhodamine B assay; assay type: functional; conditions: MCF7, 48 h; method in brief: as §1
[3] = Cytotoxicity against human AW13516 cells after 48 hrs by sulforhodamine B assay; assay type: functional; method in brief: as §1
[4] = Cytotoxicity against human AW8507 cells after 48 hrs by sulforhodamine B assay; assay type: functional; conditions: AW8507, 48 h; method in brief: as §1
KB = assay: Cytotoxicity against human KB cells after 48 hrs by sulforhodamine B assay; assay type: functional; method in brief: as §1
COLO 205 = assay: Cytotoxicity against human Colo205 cells after 48 hrs by sulforhodamine B assay; assay type: functional; conditions: COLO 205, 48 h; method in brief: as §1
SiHa = assay: Cytotoxicity against human SiHa cells after 48 hrs by sulforhodamine B assay; assay type: functional; method in brief: as §1
PC-3 = assay: Cytotoxicity against human PC3 cells after 48 hrs by sulforhodamine B assay; assay type: functional; conditions: PC-3, 48 h; method in brief: as §1
HOP-62 = assay: Cytotoxicity against human HOP62 cells after 48 hrs by sulforhodamine B assay; assay type: functional; conditions: HOP-62, 48 h; method in brief: as §1

| ΔTm (DNA [1]) [°C] | ΔTm (DNA [2]) [°C] | Compound | GI50 (ZR-75-1) [nM] | GI50 (A2780) [nM] | GI50 (A549) [nM] | GI50 (MCF7) [nM] | GI50 [3] [nM] | GI50 [4] [nM] | GI50 (KB) [nM] | GI50 (COLO 205) [nM] | GI50 (SiHa) [nM] | GI50 (PC-3) [nM] | GI50 (HOP-62) [nM] |
| --- | --- | --- | --- | --- | --- | --- | --- | --- | --- | --- | --- | --- | --- |
| 1.2 | 1.5 | COc1cc2c(cc1OCCCSc1nnc3n1S(=O)(=O)c1ccccc1N3c1ccccc1)N=C[C@@H]1CCCN1C2=O | 26000 | 30000 | – | – | – | – | – | – | – | – | – |
| 0.5 | 0.7 | COc1cc2c(cc1OCCCCSc1nnc3n1S(=O)(=O)c1ccccc1N3C)N=C[C@@H]1CCCN1C2=O | 25900 | 2170 | 2280 | 2290 | 26600 | 2290 | 26400 | 2110 | 27000 | 25500 | – |
| 0.6 | 0.7 | COc1cc2c(cc1OCCCCSc1nnc3n1S(=O)(=O)c1ccccc1N3c1ccccc1)N=C[C@@H]1CCCN1C2=O | – | 2270 | 29700 | – | 1980 | 25800 | – | – | – | 28800 | – |
| 1.3 | 1.5 | COc1cc2c(cc1OCCCCCSc1nnc3n1S(=O)(=O)c1ccccc1N3c1ccccc1)N=C[C@@H]1CCCN1C2=O | 24000 | 2010 | 30300 | – | 1780 | 2480 | 2460 | 25600 | 2300 | 2400 | 2350 |
| – | – | COc1cccc2c1C(=O)c1c(O)c3c(c(O)c1C2=O)C[C@@](O)(C(=O)CO)C[C@@H]3O[C@H]1C[C@H](N)[C@H](O)[C@H](C)O1 [DOXORUBICIN] | – | 160 | – | 170 | 100 | 170 | 1720 | 140 | 180 | – | 140 |
| 1.5 | 1.7 | COc1cc2c(cc1OCCCSc1nnc3n1S(=O)(=O)c1ccccc1N3C)N=C[C@@H]1CCCN1C2=O | 2190 | 1830 | 2290 | 2060 | 2240 | 2240 | 2380 | 1930 | 2120 | 2150 | 2130 |
| 2.4 | 2.6 | COc1cc2c(cc1OCCCCCSc1nnc3n1S(=O)(=O)c1ccccc1N3C)N=C[C@@H]1CCCN1C2=O | 28500 | 1920 | 2450 | – | 1950 | 220 | 25600 | 2190 | 27900 | 25500 | – |

| Compound | ΔTm (DNA [1]) [°C] | ΔTm (DNA [2]) [°C] | GI50 (ZR-75-1) [nM] | GI50 (A2780) [nM] | GI50 (A549) [nM] | GI50 (MCF7) [nM] | GI50 [3] [nM] | GI50 [4] [nM] | GI50 (KB) [nM] | GI50 (COLO 205) [nM] | GI50 (SiHa) [nM] | GI50 (PC-3) [nM] | GI50 (HOP-62) [nM] |
| --- | --- | --- | --- | --- | --- | --- | --- | --- | --- | --- | --- | --- | --- |
| COc1cc2c(cc1O)N=C[C@@H]1CCCN1C2=O | 0.7 | 0.7 | – | – | – | – | – | – | – | – | – | – | – |
